Test results taken from ChEMBL document CHEMBL1157562, “Piperazinyl glutamate pyridines as potent orally bioavailable P2Y12 antagonists for inhibition of platelet aggregation” (J Med Chem, 2010).

What was measured:
[1] = molecular target: P2Y purinoceptor 12 (Homo sapiens, UniProt Q9H244); assay: Displacement of [33P]ADP from human recombinant P2Y12 receptor expressed in CHO cells; format: cell-based
In short: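 Washed membranes from CHO cells expressing synthetic human P2Y12, incubated 1 h at room temperature with 0.2 nM 33P-MeSADP in 50 mM Tris/100 mM NaCl/1 mM EDTA. Compound was tested as a 7-point 3-fold series in triplicate. Nonspecific binding was defined with 300 nM 2-MeSADP, followed by filtration.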

[2] = Antiplatelet aggregation activity against adenosine diphosphate-induced human platelet rich plasma assessed as inhibition of platelet aggregation by turbidimetric method; format: functional; settings: Homo sapiens, Platelet, Plasma
In short: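 Human PRP, prepared by two-step centrifugation and adjusted to 330 000 platelets/μL with PPP. Compound was preincubated 5 min at 37 °C in 0.5% DMSO, then 20 μM ADP was added. OD626 was read kinetically for 15 min at 37 °C with mixing between reads.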

[3] = tested on: Platelet; assay: Relative potency, ratio of IC50 for drug to IC50 for AZD-6140 for platelet aggregation in human platelet rich plasma; format: functional

P2Y purinoceptor 12, sequence (Q9H244 whole entry): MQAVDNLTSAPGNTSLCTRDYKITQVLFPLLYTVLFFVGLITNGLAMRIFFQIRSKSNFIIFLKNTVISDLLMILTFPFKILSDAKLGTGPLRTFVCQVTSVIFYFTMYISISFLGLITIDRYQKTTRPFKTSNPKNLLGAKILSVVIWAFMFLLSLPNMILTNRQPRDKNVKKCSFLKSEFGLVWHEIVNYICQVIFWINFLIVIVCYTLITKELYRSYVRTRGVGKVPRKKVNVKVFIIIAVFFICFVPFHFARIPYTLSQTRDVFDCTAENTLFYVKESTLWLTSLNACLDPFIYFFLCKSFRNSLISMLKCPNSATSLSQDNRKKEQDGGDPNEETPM

SMILES | Ki [1] [nM] | IC50 [2] [nM] | Ratio IC50 [3]
CCCCOC(=O)N1CCN(C(=O)[C@H](CCC(=O)O)NC(=O)c2cc(OC3CCN(S(=O)(=O)CC)CC3)cc(-c3ccccc3)n2)CC1 | 7.6 | 3300 | 3.1
CCCCOC(=O)N1CCN(C(=O)[C@H](CCC(=O)O)NC(=O)c2cc(OCCO)cc(-c3ccccc3)n2)CC1 | 20 | 7900 | 5.1
CCCCOC(=O)N1CCN(C(=O)[C@H](CCC(=O)O)NC(=O)c2cc(OCC3CCN(C(=O)COC)CC3)cc(-c3ccccc3)n2)CC1 | 2.6 | 1500 | 1.4
CCCCCOC(=O)N1CCN(C(=O)[C@H](CCC(=O)O)NC(=O)c2cc(CCCOC)cc(-c3ccccc3)n2)CC1 | 8.4 | 5000 | 6.6
CCCCCOC(=O)N1CCN(C(=O)[C@H](CCC(=O)O)NC(=O)c2cc(CCCCOC)cc(-c3ccccc3)n2)CC1 | 8.3 | 4200 | 4.5
CCCCOC(=O)N1CCN(C(=O)[C@H](CCC(=O)O)NC(=O)c2cc(OCC3CCN(C(=O)OCC)CC3)cc(-c3ccccc3)n2)CC1 | 7.6 | 4000 | 2.2
CCCCOC(=O)N1CCN(C(=O)[C@H](CCC(=O)O)NC(=O)c2cc(OC3CCN(C)CC3)cc(-c3ccccc3)n2)CC1 | 2.5 | 2000 | 1.9
CCCCOC(=O)N1CCN(C(=O)[C@H](CCC(=O)O)NC(=O)c2cc(N3CCOCC3)cc(-c3ccccc3)n2)CC1 | 3.3 | 7200 | 11
CCCCCCOC(=O)N1CCN(C(=O)[C@H](CCC(=O)O)NC(=O)c2cc(NCCOC)cc(-c3ccccc3)n2)CC1 | 11 | 7300 | 9.6
CCCCOC(=O)N1CCN(C(=O)[C@H](CCC(=O)O)NC(=O)c2cc(OCC3CCN(C(C)C)CC3)cc(-c3ccccc3)n2)CC1 | 4.5 | 410 | 0.33
CCCCCOC(=O)N1CCN(C(=O)[C@H](CCC(=O)O)NC(=O)c2cc(NC(=O)CN3CCN(C)CC3)cc(-c3ccccc3)n2)CC1 | 2.3 | 4300 | 4.1
CCCCCOC(=O)N1CCN(C(=O)[C@H](CCC(=O)O)NC(=O)c2cc(OCCO)cc(-c3ccccc3)n2)CC1 | 31 | 12000 | 10
CCCCCCOC(=O)N1CCN(C(=O)[C@H](CCC(=O)O)NC(=O)c2cc(O)cc(-c3ccccc3)n2)CC1 | 20 | 21000 | 21
CCCCCOC(=O)N1CCN(C(=O)[C@H](CCC(=O)O)NC(=O)c2cc(OC(=O)N3CCC(OCC)CC3)cc(-c3ccccc3)n2)CC1 | 6 | 590 | 1.2
CCCCOC(=O)N1CCN(C(=O)[C@H](CCC(=O)O)NC(=O)c2cc(OCC3CCCCN3)cc(-c3ccccc3)n2)CC1 (stereo not given in full) | 11 | 1800 | 2
CCCCCOC(=O)N1CCN(C(=O)[C@H](CCC(=O)O)NC(=O)c2cc(C(N)=O)cc(-c3ccccc3)n2)CC1 | 7.5 | 8900 | 9
CCCCCOC(=O)N1CCN(C(=O)[C@H](CCC(=O)O)NC(=O)c2cc(C(=O)NCC)cc(-c3ccccc3)n2)CC1 | 13 | 9700 | 13
CCCCOC(=O)N1CCN(C(=O)[C@H](CCC(=O)O)NC(=O)c2cc(OCCCCO)cc(-c3ccccc3)n2)CC1 | 4.9 | 4500 | 6.7
CCCCCCOC(=O)N1CCN(C(=O)[C@H](CCC(=O)O)NC(=O)c2cc(OCCO)cc(-c3ccccc3)n2)CC1 | 18 | 21000 | 13
CCCCOC(=O)N1CCN(C(=O)[C@H](CCC(=O)O)NC(=O)c2cc(N3CCC(N)CC3)cc(-c3ccccc3)n2)CC1 | 3.5 | 910 | 1.2

SMILES | Ki [1] [nM] | IC50 [2] [nM] | Ratio IC50 [3]
CCOC(=O)N1CCN(C(=O)[C@H](CCC(=O)O)NC(=O)c2cc(N3CCC(N)CC3)cc(-c3ccccc3)n2)CC1 | 10 | 2800 | 8.1
CCCCOC(=O)N1CCN(C(=O)[C@H](CCC(=O)O)NC(=O)c2cc(N3CCC(N4CCCC4)CC3)cc(-c3ccccc3)n2)CC1 | 64 | 560 | 1.7
CCOC(=O)N1CCN(C(=O)[C@H](CCC(=O)O)NC(=O)c2cc(OCC)cc(-c3ccccc3)n2)CC1 | 94 | 31000 | 44
CCCCCOC(=O)N1CCN(C(=O)[C@H](CCC(=O)O)NC(=O)c2cc(OC(=O)N3CC[C@H](OC)C3)cc(-c3ccccc3)n2)CC1 | 4.9 | 690 | 1
CCCCCOC(=O)N1CCN(C(=O)[C@H](CCC(=O)O)NC(=O)c2cc(C(=O)NCCOC)cc(-c3ccccc3)n2)CC1 | 7.9 | 8000 | 18
CCCCCOC(=O)N1CCN(C(=O)[C@H](CCC(=O)O)NC(=O)c2cc(NC(=O)NCC(=O)N(C)C)cc(-c3ccccc3)n2)CC1 | 4.7 | 3400 | 3.9
CCCCCOC(=O)N1CCN(C(=O)[C@H](CCC(=O)O)NC(=O)c2cc(OCC3CCN(C(=O)C(F)(F)F)CC3)cc(-c3ccccc3)n2)CC1 | 4.5 | 3500 | 4.8
CCCCCOC(=O)N1CCN(C(=O)[C@H](CCC(=O)O)NC(=O)c2cc(OC3CCN(C(C)C)CC3)cc(-c3ccccc3)n2)CC1 | 7 | 480 | 0.68
CCCCCOC(=O)N1CCN(C(=O)[C@H](CCC(=O)O)NC(=O)c2cc(NC(=O)C(F)(F)F)cc(-c3ccccc3)n2)CC1 | 9.1 | 8200 | 8.2
CCCCCCOC(=O)N1CCN(C(=O)[C@H](CCC(=O)O)NC(=O)c2cc(OCCCC)cc(-c3ccccc3)n2)CC1 | 89 | 97000 | 65
CCCCCOC(=O)N1CCN(C(=O)[C@H](CCC(=O)O)NC(=O)c2cc(C(=O)N(C)CCCN(C)C)cc(-c3ccccc3)n2)CC1 | 8.6 | 420 | 0.96
CCCCOC(=O)N1CCN(C(=O)[C@H](CCC(=O)O)NC(=O)c2cc(OC(=O)N(C)C3CCOC3)cc(-c3ccccc3)n2)CC1 (stereo not given in full) | 1.8 | 520 | 0.63
CCCCCOC(=O)N1CCN(C(=O)[C@H](CCC(=O)O)NC(=O)c2cc(NC(=O)N3CCC(OC)CC3)cc(-c3ccccc3)n2)CC1 | 9.2 | 5500 | 6.1
CCCCCOC(=O)N1CCN(C(=O)[C@H](CCC(=O)O)NC(=O)c2cc(C(=O)NCCCOC)cc(-c3ccccc3)n2)CC1 | 6.1 | 4600 | 12
CCCCCOC(=O)N1CCN(C(=O)[C@H](CCC(=O)O)NC(=O)c2cc(OC3CCNCC3)cc(-c3ccccc3)n2)CC1 | 3.5 | 500 | 0.64
CCCCCOC(=O)N1CCN(C(=O)[C@H](CCC(=O)O)NC(=O)c2cc(OC3CCN(C(=O)OCC)CC3)cc(-c3ccccc3)n2)CC1 | 6.5 | 8200 | 8.1
CCCCOC(=O)N1CCN(C(=O)[C@H](CCC(=O)O)NC(=O)c2cc(OC3CCN(C(=O)OCC)CC3)cc(-c3ccccc3)n2)CC1 | 20 | 3700 | 5.9
CCCCCOC(=O)N1CCN(C(=O)[C@H](CCC(=O)O)NC(=O)c2cc(C(=O)N(C)CCCOC)cc(-c3ccccc3)n2)CC1 | 2.6 | 630 | 1.4
CCCCOC(=O)N1CCN(C(=O)[C@H](CCC(=O)O)NC(=O)c2cc(OC(=O)N3CC[C@@H](OC)C3)cc(-c3ccccc3)n2)CC1 | 1.5 | 770 | 0.97
CCCCCOC(=O)N1CCN(C(=O)[C@H](CCC(=O)O)NC(=O)c2cc(OCC3CCN(C(=O)COC)CC3)cc(-c3ccccc3)n2)CC1 | 12 | 1300 | 1.3
